Measured values from ChEMBL document CHEMBL3779871, “4,5-Diarylisoxazol-3-carboxylic acids: A new class of leukotriene biosynthesis inhibitors potentially targeting 5-lipoxygenase-activating protein (FLAP)” (Eur J Med Chem, 2016).

Experiments:
[1] = target: T1, Arachidonate 5-lipoxygenase-activating protein (Homo sapiens) (UniProt P20292); test: Inhibition of FLAP in Ca+2 ionophore A23187 stimulated human neutrophils assessed as remaining 5-LO activity preincubated for 15 mins at 10 uM measured after 10 mins by RP-HPLC analysis
T1 sequence (whole entry): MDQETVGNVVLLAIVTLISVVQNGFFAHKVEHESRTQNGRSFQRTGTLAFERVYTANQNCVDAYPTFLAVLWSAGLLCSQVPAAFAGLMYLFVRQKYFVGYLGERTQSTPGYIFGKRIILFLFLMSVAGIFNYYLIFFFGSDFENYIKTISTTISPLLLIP

[2] = target: T2, Arachidonate 5-lipoxygenase-activating protein (Homo sapiens, UniProt P20292); test: Inhibition of FLAP in Ca+2 ionophore A23187 stimulated human neutrophils assessed as 5-LO product formation preincubated for 15 mins measured after 10 mins by RP-HPLC analysis
T2 sequence (P20292 whole entry): T1 sequence (whole entry)

[3] = Acute cytotoxicity against human neutrophils assessed as cell viability measured for 30 mins by trypan blue exclusion method; type: cell-based; conditions: neutrophil, 0.5 h
Summary of the method: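 Neutrophils isolated from healthy donor blood by dextran sedimentation and Nycoprep centrifugation, then resuspended in PBS pH 7.4 with 1 mg/ml glucose and 1 mM CaCl₂. Cells were kept 30 min at 37 °C with compound, and cell integrity was read by trypan blue exclusion on an automated counter.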

[4] = target: T3, Polyunsaturated fatty acid 5-lipoxygenase (Homo sapiens, UniProt P09917); test: Inhibition of recombinant human 5-LO expressed in Escherichia coli BL21 assessed as 5-LO product formation preincubated for 15 mins followed by addition of arachidonic acid as substrate measured after 10 mins by RP-HPLC analysis
T3 sequence (P09917 whole entry): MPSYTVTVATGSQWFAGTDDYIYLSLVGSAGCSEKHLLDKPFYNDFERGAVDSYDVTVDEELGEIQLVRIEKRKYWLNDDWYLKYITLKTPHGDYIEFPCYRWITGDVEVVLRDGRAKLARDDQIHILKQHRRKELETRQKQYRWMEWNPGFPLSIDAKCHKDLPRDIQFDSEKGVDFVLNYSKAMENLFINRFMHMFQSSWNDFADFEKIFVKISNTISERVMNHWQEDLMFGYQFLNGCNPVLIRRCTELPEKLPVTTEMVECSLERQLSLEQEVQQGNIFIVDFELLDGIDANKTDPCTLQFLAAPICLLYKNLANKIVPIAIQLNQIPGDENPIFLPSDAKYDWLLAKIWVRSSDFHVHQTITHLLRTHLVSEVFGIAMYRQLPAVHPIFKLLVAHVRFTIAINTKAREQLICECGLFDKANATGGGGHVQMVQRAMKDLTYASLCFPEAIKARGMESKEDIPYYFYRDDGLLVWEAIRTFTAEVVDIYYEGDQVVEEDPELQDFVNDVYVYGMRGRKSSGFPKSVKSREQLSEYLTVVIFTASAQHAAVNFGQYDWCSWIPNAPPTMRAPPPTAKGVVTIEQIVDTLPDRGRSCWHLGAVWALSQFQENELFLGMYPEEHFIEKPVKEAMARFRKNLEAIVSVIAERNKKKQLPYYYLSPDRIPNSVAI
Summary of the method: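 Semi-purified 5-LO was diluted in ice-cold PBS with 1 mM EDTA and 1 mM ATP, then held 15 min at 4 °C with compound or 0.1% DMSO. After a 30 s prewarm at 37 °C, 2 mM CaCl₂ plus 20 arachidonic acid were added for 10 min at 37 °C. The reaction was stopped with methanol, and LTB₄ all-trans isomers plus 5-H(P)ETE were read by RP-HPLC. IC₅₀ is n = 3–4 in duplicates.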

Structure (SMILES) | Activity [1] [%] | IC50 [2] [nM] | IC50 [4] [nM] | Activity [3]
O=C(O)c1noc(-c2ccc(OCc3ccccc3Cl)cc2)c1-c1ccc(Cl)cc1 | 5.1 | 1200 | – | Non-toxic
O=C(O)c1noc(-c2ccc(OCc3ccccn3)cc2)c1-c1ccc(Cl)cc1 | 8.4 | 4100 | – | Non-toxic
O=C(O)c1noc(-c2ccc(OCc3nc4ccccc4s3)cc2)c1-c1ccc(Cl)cc1 | 2 | 240 | > 10000 | Non-toxic
CCOC(=O)c1noc(-c2ccc(OCc3ccccc3C)cc2)c1-c1ccc(Cl)cc1 | 71.9 | > 10000 | – | Non-toxic
N#Cc1cccc(COc2ccc(-c3onc(C(=O)O)c3-c3ccc(Cl)cc3)cc2)c1 | 6.9 | 4100 | – | Non-toxic
O=C(O)c1noc(-c2ccc(OCc3cccc(F)c3)cc2)c1-c1ccc(Cl)cc1 | 19.6 | 1300 | – | Non-toxic
CCOC(=O)c1noc(-c2ccc(OCc3cccc(F)c3)cc2)c1-c1ccc(Cl)cc1 | 55.3 | – | – | Non-toxic
COc1cc(OCc2ccccc2C)ccc1-c1onc(C)c1-c1ccc(Cl)cc1 | 81.3 | – | – | Non-toxic

Further lines, with some results ahead:

Activity [1] [%] | IC50 [2] [nM] | IC50 [4] [nM] | Structure (SMILES) | Activity [3]
5.5 | 770 | – | O=C(O)c1noc(-c2ccc(OCc3ccccc3C(F)(F)F)cc2)c1-c1ccc(Cl)cc1 | Non-toxic
6.7 | – | – | CC(c1cc2ccccc2s1)N(O)C(N)=O (stereo not drawn) [ZILEUTON] | Non-toxic
13.1 | 1700 | – | Cc1ccccc1COc1ccc(-c2onc(C(=O)O)c2-c2ccc(Cl)cc2)cc1 | Non-toxic
2.7 | 240 | – | O=C(O)c1noc(-c2ccc(OCc3ccc4ccccc4n3)cc2)c1-c1ccc(Cl)cc1 | Non-toxic
102 | – | – | Cc1ccccc1COc1ccc(-c2onc(C)c2-c2ccc(Cl)cc2)cc1 | Non-toxic
3 | – | – | Cc1ccccc1COc1ccc(-c2onc(C)c2-c2ccc(Cl)cc2)c(O)c1 | Non-toxic
15.7 | 1400 | – | Cc1ccc(COc2ccc(-c3onc(C(=O)O)c3-c3ccc(Cl)cc3)cc2)cc1 | Non-toxic
61.4 | – | – | CCOC(=O)c1noc(-c2ccc(OCc3ccc(C)cc3)cc2)c1-c1ccc(Cl)cc1 | Non-toxic
